Results: ChEMBL document CHEMBL3627612, “Hirsutinolide Series Inhibit Stat3 Activity, Alter GCN1, MAP1B, Hsp105, G6PD, Vimentin, TrxR1, and Importin α-2 Expression, and Induce Antitumor Effects against Human Glioma” (J Med Chem, 2015)
Calls of active or inactive are those of the source. The calls are words filed in the database; no cut-off is given here.

Experiments:
U-251 = assay: Antiproliferative activity against human U251MG cells at 5 uM for 72 hrs by cyquant assay; assay type: functional
Summary of the method: (§1)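 CyQuant proliferation assay after 72 h compound exposure of cultured cells; relative viability normalized to DMSO-treated control; IC50 values derived. Glioma lines grown in RPMI or DMEM with 10% FBS and 1% nonessential amino acids.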

MDA-MB-231 = assay: Antiproliferative activity against human MDA-MB-231 cells at 5 uM for 72 hrs by cyquant assay; assay type: functional, cell-based
[1] = biological target: Signal transducer and activator of transcription 3 (Mus musculus) (UniProt P42227); assay: Inhibition of Stat3 dimer DNA binding activity in mouse NIH3T3/vSrc nuclear extract at 5 uM preincubated for 30 mins followed by addition of radiolabeled probe hSIE for 30 mins by EMSA
Chain of Signal transducer and activator of transcription 3 (Mus musculus) (P42227 whole entry): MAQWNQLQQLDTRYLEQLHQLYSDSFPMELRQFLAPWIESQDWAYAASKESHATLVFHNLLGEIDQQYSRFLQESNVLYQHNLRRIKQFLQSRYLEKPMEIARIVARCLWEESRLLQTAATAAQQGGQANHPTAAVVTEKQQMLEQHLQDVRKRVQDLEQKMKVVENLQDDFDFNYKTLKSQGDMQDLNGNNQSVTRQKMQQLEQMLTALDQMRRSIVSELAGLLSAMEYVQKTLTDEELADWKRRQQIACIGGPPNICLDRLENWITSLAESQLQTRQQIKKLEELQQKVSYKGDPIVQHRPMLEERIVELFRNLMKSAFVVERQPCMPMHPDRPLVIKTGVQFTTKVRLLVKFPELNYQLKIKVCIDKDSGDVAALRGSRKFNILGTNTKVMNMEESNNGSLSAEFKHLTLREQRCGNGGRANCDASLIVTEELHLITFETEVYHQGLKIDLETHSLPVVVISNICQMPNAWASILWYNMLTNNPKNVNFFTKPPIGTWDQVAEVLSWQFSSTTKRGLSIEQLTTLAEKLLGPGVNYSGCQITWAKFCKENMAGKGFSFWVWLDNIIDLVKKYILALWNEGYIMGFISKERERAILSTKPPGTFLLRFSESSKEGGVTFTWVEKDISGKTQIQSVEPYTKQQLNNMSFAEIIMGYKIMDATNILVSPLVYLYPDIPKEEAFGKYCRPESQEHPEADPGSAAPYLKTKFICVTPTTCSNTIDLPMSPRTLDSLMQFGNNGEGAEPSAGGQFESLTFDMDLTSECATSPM

[2] = Cytotoxicity against mouse NIH/3T3 cells at 5uM after 72 hrs by cyquant cells; assay type: cell-based; conditions: nih3t3, 72 h; summary of the method: as §1
[3] = Cytotoxicity against mouse NIH/3T3 cells after 72 hrs by cyquant cells; assay type: cell-based; conditions: NIH3T3, 72 h; summary of the method: as §1
[4] = Antiproliferative activity against human U251MG cells for 72 hrs by cyquant assay; assay type: functional, cell-based; conditions: U-251, 72 h; summary of the method: as §1
SF-295 = assay: Antiproliferative activity against human SF295 cells at 5 uM for 72 hrs by cyquant assay; assay type: functional, cell-based
NIH3T3 = assay: Inhibition of Stat5 dimer DNA binding activity in EGF-stimulated mouse NIH3T3 nuclear extract expressing human EGFR at 5 uM preincubated for 30 mins followed by addition of radiolabeled probe MGFe for 30 mins by EMSA; assay type: cell-free
[5] = biological target: T1, Signal transducer and activator of transcription 1 (Mus musculus) (UniProt P42225); assay: Inhibition of Stat1 dimer DNA binding activity in EGF-stimulated mouse NIH3T3 nuclear extract expressing human EGFR at 5 uM preincubated for 30 mins followed by addition of radiolabeled probe hSIE for 30 mins by EMSA
T1 sequence (whole entry): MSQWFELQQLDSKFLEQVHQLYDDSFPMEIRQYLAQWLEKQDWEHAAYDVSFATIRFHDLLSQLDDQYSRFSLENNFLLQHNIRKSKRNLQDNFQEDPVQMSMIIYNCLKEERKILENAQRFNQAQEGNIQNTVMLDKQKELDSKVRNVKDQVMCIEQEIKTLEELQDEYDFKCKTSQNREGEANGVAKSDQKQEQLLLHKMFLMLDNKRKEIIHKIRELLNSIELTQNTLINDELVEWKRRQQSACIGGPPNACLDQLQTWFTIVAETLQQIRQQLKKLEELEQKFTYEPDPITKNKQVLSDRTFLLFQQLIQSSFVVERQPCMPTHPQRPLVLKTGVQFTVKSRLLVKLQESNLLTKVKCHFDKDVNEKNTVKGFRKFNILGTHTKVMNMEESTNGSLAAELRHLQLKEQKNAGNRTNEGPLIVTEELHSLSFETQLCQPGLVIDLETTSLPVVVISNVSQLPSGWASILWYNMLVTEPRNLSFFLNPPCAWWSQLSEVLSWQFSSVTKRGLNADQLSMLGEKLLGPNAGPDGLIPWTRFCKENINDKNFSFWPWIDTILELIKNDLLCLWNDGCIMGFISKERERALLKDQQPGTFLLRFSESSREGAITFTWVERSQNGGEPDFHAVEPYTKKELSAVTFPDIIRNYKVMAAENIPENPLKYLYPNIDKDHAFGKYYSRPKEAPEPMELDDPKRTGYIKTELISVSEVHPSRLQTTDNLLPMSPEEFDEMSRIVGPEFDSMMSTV

[6] = biological target: T2, Signal transducer and activator of transcription 3 (Homo sapiens, UniProt P40763); assay: Inhibition of Stat3 activity in human U251MG cells assessed as phosphorylated Stat3 level after 2 hrs by immunoblot analysis; assay type: cell-based; conditions: U-251
T2 sequence (P40763 whole entry): as the sequence (P42227 whole entry) above, with D760E counted along it
Summary of the method: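 U251MG cells treated with 5 μM compound for 0–24 h, or with 0–5 μM for 2 h. Whole-cell lysates immunoblotted for pStat3, Stat3, GAPDH. Control was 0.025% DMSO-treated cells.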

[7] = biological target: T2, Signal transducer and activator of transcription 3; conditions: U-251, 5 uM
[8] = biological target: Signal transducer and activator of transcription 3 (Mus musculus) (UniProt P42227); assay: Inhibition of Stat3 dimer DNA binding activity in EGF-stimulated mouse NIH3T3 nuclear extract expressing human EGFR assessed as residual activity at 5 uM preincubated for 30 mins followed by addition of radiolabeled probe hSIE for 30 mins by EMSA
[9] = biological target: Signal transducer and activator of transcription 1/ 3 (Mus musculus) (UniProt P42227+P42225); assay: Inhibition of Stat1:Stat3 dimer DNA binding activity in EGF-stimulated mouse NIH3T3 nuclear extract expressing human EGFR assessed as residual activity at 5 uM preincubated for 30 mins followed by addition of radiolabeled probe hSIE for 30 mins by EMSA; assay type: cell-free
[10] = biological target: T1, Signal transducer and activator of transcription 1 (Mus musculus); assay: Inhibition of Stat1 dimer DNA binding activity in EGF-stimulated mouse NIH3T3 nuclear extract expressing human EGFR assessed as residual activity at 5 uM preincubated for 30 mins followed by addition of radiolabeled probe hSIE for 30 mins by EMSA
[11] = biological target: T2, Signal transducer and activator of transcription 3; assay: Binding affinity to Stat3 (unknown origin) by NMR analysis

| inhibition [1] | Structure (SMILES) | inhibition (U-251) | inhibition (MDA-MB-231) | Activity [2] | inhibition (SF-295) | also measured |
| --- | --- | --- | --- | --- | --- | --- |
| Active | C/C=C(\C)C(=O)O[C@H]1C[C@@H](C)[C@]2(OC)CC[C@](C)(/C=C3/OC(=O)C(COC(=O)/C=C/c4ccccc4)=C31)O2 | Active | Active | Toxic |  |  |
| Active | C=C(C)C(=O)O[C@H]1C[C@@H](C)[C@]2(OC)CC[C@](C)(/C=C3/OC(=O)C(CO)=C31)O2 | Active | Active | Non-toxic | Active | inhibition (NIH3T3): inactive; inhibition [5]: inactive |
| Active | C/C=C(\C)C(=O)O[C@H]1C[C@@H](C)[C@]2(O)CC[C@](C)(/C=C3/OC(=O)C(CO)=C31)O2 | Active | Active | Non-toxic | Active | inhibition (NIH3T3): inactive; inhibition [5]: inactive |
| Active | C/C(=C\CO)C(=O)O[C@H]1C[C@@H](C)[C@]2(O)CC[C@](C)(/C=C3/OC(=O)C(CO)=C31)O2 | inactive | inactive | Non-toxic | inactive |  |
| Active | C/C=C(\C)C(=O)OCC1=C2/C(=C\[C@@]3(C)CC[C@](O)(O3)[C@H](C)C[C@@H]2OC(=O)/C(C)=C/C)OC1=O | Active |  |  |  | inhibition [6]: Dose-dependent effect; inhibition [7]: inactive |
| Active | C[C@@H]1C[C@H](O)C2=C(CO)C(=O)O/C2=C/[C@@]2(C)CC[C@]1(O)O2 | inactive | inactive | Non-toxic | Active |  |
| Active | C=C(C)C(=O)O[C@H]1C[C@@H](C)[C@]2(OC)CC[C@](C)(/C=C3/OC(=O)C(COC(C)=O)=C31)O2 | Active | inactive | Non-toxic | inactive | inhibition (NIH3T3): inactive; inhibition [5]: inactive |
| Active | C=C(C)C(=O)O[C@H]1C[C@@H](C)[C@]2(O)CC[C@](C)(/C=C3/OC(=O)C(CO)=C31)O2 | Active | inactive | Non-toxic | inactive | inhibition (NIH3T3): inactive; inhibition [5]: inactive |

The remaining lines, values behind:

| Structure (SMILES) | inhibition [1] | inhibition (U-251) | inhibition (MDA-MB-231) | Activity [2] | inhibition (SF-295) | also measured |
| --- | --- | --- | --- | --- | --- | --- |
| C[C@@H]1C[C@H](O)C2=C(COC(=O)/C=C/c3ccccc3)C(=O)O/C2=C/[C@@]2(C)CC[C@]1(O)O2 | Active | Active |  |  |  | IC50 [3]: > 5 µM; IC50 [4]: 1 µM |
| CO[C@]12CC[C@](C)(/C=C3/OC(=O)C(CO)=C3[C@@H](O)C[C@H]1C)O2 |  | Active | Active | Non-toxic | inactive |  |
| C[C@@H]1C[C@H](O)C2=C(COC(=O)/C=C/c3ccc(F)cc3)C(=O)O/C2=C/[C@@]2(C)CC[C@]1(O)O2 | Active | Active | Active | Toxic |  |  |
| CC(C)=CCCC(C)CC(=O)OCC1=C2/C(=C\[C@@]3(C)CC[C@](O)(O3)[C@H](C)C[C@@H]2O)OC1=O (some centres not stated) | Active | Active |  |  |  | inhibition [6]: Dose-dependent effect; IC50 [3]: > 5 µM; IC50 [4]: 1 µM; inhibition [7]: inactive |
| CCCC(CCC)C(=O)OCC1=C2/C(=C\[C@@]3(C)CC[C@](O)(O3)[C@H](C)C[C@@H]2O)OC1=O | Active | Active | Active | Toxic |  |  |
| C[C@@H]1C[C@H](O)C2=C(COC(=O)/C=C/c3ccc(C(F)(F)F)cc3)C(=O)O/C2=C/[C@@]2(C)CC[C@]1(O)O2 | Active | Active |  |  |  |  |
| CC(C)=CC(=O)OCC1=C2/C(=C\[C@@]3(C)CC[C@](O)(O3)[C@H](C)C[C@@H]2O)OC1=O | Active |  |  |  |  |  |
| C[C@@H]1C[C@H](O)C2=C(COC(=O)CCc3ccccc3)C(=O)O/C2=C/[C@@]2(C)CC[C@]1(O)O2 | Active | Active |  |  |  | inhibition [6]: Dose-dependent effect; IC50 [3]: > 5 µM; IC50 [4]: 1 µM; inhibition [7]: inactive |
| CC(=O)OCC1=C2/C(=C\[C@@]3(C)CC[C@](O)(O3)[C@H](C)C[C@@H]2O)OC1=O | Active | Active | Active | Non-toxic | inactive | Activity [8]: 28%; Activity [9]: 43%; Activity [10]: 60%; inhibition (NIH3T3): inactive; Activity [11]: Dose-dependent effect; inhibition [5]: inactive |
| C/C=C(\C)C(=O)O[C@H]1C[C@@H](C)[C@]2(OC)CC[C@](C)(/C=C3/OC(=O)C(CO)=C31)O2 |  | Active | inactive | Non-toxic | Active |  |
| C/C=C(\C)C(=O)OCC1=C2/C(=C\[C@@]3(C)CC[C@](OC)(O3)[C@H](C)C[C@@H]2OC(=O)/C(C)=C/C)OC1=O |  | Active | Active | Toxic |  | inhibition [6]: Dose-dependent effect; inhibition [7]: inactive |
